# Measurements taken from ChEMBL document CHEMBL4616594, “Virtual screening identification and chemical optimization of substituted 2-arylbenzimidazoles as new non-zinc-binding MMP-2 inhibitors” (Bioorg Med Chem, 2020).
# Legend:
# Collagenase 3 = Collagenase 3 (Homo sapiens, UniProt P45452); test: (§1) Inhibition of recombinant human MMP13 catalytic domain (Tyr104 to Asn274 residues) expressed in Escherichia coli cells using Mca-Pro-Leu-Gly-Leu-Dpa-Ala-Arg-NH2/TQ3-GABA-Pro-Cha-Abu-Smc-His-Ala-Dab(6'-TAMRA)-Ala-Lys-NH2 as fluorogenic substrate preincubated for 15 mins followed by substrate addition measured after 2 to 4 hrs by fluorometric assay
# [1] = target: 72 kDa type IV collagenase (Homo sapiens, UniProt P08253); test: as §1, with “MMP2” for “MMP13”, “(Tyr110” for “(Tyr104”, “Asp452” for “Asn274”, “yeast” for “Escherichia coli”, “analysis” for “assay”; format: biochemical
# Procedure, shortened: (§2)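 Commercial catalytic domain in Tris·HCl 50 mM pH 7.5, NaCl 150 mM, CaCl₂ 1 mM, ZnCl₂ 1 µM, 0.05% Brij-35, 1% DMSO. Inhibitor was tested at six concentrations (1 nM–100 µM), diluted from 10 mM DMSO stocks, and pre-incubated with enzyme for 15 min at room temperature. OmniMMP substrate (2.5 µM final) or OmniMMP RED substrate (1 µM final) was then added and incubated 2–4 h at 37°C. Fluorescence read at ex 340/em 405 or ex 545/em 572. Percent inhibition calculated versus no-inhibitor wells. Run in triplicate; IC50 given as mean ± SEM of ≥2 independent experiments.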
# [2] = target: Matrix metalloproteinase-9 (Homo sapiens, UniProt P14780); test: as §1, with “MMP9” for “MMP13”, “(Phe107” for “(Tyr104”, “Pro449” for “Asn274”; procedure, shortened: as §2
# Neutrophil collagenase = Neutrophil collagenase (Homo sapiens, UniProt P22894); test: as §1, with “MMP8” for “MMP13”, “(Phe99” for “(Tyr104”, “Gln269” for “Asn274”; procedure, shortened: as §2
# Chain of Neutrophil collagenase (P22894 whole entry): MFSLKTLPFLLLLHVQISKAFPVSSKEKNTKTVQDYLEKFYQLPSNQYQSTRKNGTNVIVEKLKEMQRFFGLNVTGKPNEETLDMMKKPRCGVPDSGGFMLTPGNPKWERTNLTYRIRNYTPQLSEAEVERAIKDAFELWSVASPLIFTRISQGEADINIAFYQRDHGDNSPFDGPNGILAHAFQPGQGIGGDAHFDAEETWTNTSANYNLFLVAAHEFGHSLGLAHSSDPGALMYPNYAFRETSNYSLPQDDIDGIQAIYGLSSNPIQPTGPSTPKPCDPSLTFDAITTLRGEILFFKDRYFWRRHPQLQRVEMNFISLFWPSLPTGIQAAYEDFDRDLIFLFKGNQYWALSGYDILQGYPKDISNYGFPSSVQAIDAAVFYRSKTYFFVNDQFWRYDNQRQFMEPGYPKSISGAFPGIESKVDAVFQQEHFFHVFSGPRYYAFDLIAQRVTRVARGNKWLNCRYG
# Chain of Matrix metalloproteinase-9 (P14780 whole entry): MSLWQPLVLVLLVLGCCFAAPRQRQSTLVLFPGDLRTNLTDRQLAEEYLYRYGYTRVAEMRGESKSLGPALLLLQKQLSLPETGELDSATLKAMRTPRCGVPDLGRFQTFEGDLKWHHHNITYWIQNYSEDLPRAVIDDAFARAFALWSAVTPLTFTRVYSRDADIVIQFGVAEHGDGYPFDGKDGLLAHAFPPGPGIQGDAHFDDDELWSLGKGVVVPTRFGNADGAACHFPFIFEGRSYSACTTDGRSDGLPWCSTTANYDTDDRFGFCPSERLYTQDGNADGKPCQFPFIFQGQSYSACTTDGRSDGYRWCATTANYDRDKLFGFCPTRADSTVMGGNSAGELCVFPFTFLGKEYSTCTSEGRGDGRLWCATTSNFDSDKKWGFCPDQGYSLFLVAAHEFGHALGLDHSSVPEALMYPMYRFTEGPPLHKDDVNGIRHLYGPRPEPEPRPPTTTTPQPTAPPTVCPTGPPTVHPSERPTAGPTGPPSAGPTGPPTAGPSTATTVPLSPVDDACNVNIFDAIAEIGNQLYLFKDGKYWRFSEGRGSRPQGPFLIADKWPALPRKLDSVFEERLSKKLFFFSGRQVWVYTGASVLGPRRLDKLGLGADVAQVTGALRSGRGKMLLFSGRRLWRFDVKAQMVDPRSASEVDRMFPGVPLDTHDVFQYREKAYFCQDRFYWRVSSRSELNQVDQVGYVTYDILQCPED
# Chain of 72 kDa type IV collagenase (P08253 whole entry, the tested form may be a part): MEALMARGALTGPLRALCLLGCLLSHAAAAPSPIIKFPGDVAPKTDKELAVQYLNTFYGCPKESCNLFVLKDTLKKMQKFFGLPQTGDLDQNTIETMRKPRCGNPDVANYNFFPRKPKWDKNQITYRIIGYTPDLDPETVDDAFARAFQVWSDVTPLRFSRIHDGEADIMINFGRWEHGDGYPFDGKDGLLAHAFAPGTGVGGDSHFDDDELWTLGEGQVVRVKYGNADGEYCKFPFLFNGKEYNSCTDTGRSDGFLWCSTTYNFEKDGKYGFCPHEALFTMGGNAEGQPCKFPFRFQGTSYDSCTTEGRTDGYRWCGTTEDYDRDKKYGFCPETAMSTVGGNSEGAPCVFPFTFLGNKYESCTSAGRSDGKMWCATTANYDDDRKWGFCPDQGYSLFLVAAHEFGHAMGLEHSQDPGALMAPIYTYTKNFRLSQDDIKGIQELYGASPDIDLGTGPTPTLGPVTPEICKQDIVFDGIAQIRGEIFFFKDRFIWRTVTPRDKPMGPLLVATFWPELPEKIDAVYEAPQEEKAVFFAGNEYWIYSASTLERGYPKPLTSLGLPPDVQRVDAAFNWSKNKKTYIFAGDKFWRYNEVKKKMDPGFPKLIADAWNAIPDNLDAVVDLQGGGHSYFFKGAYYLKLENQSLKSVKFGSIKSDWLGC
SMILES,IC50 (Collagenase 3) [µM],IC50 [1] [µM],IC50 [2] [µM],IC50 (Neutrophil collagenase) [µM]
O=[N+]([O-])c1ccc(-c2nc3cc([N+](=O)[O-])ccc3[nH]2)cc1,12,4.2,23.3,25
O=C(Nc1cccc(-c2nc3ccccc3[nH]2)c1)c1ccccc1,35,11.9,57,46
Cc1ccc2nc(-c3cccc(C(=O)NCCc4ccccc4)c3)[nH]c2c1,> 100,45,37.7,40
Cc1ccc2nc(-c3ccc(NC(=O)c4ccccc4)cc3)[nH]c2c1,6.5,8.6,28.4,45.3
O=C(CCc1ccccc1)Nc1ccc(-c2nc3ccc(Br)cc3[nH]2)cc1,6.5,7,11.5,8
COc1ccc(/C=C/C(=O)Nc2cccc(-c3nc4ccccc4[nH]3)c2)cc1,52,48,> 100,> 100
Cc1ccc2nc(-c3ccc(NC(=O)c4cccc([N+](=O)[O-])c4)cc3)[nH]c2c1,2.2,3.9,14.5,20.9
O=C(CCCc1ccccc1)Nc1ccc(-c2nc3ccc(Br)cc3[nH]2)cc1,22.2,31,58,67
Cc1ccc2oc(-c3ccc(NC(=O)c4ccc([N+](=O)[O-])cc4)cc3)nc2c1,11,15.9,20,14.7
O=C(Nc1ccc(-c2nc3ccc(Br)cc3[nH]2)cc1)c1ccccc1,3.9,6.42,32,50
Cc1ccc2nc(-c3ccc(NC(=O)CCc4ccccc4)cc3)[nH]c2c1,17.9,25.3,60,77
O=C(Nc1ccc(-c2nc3ccccc3[nH]2)cc1)c1ccc(Br)cc1,10.9,9.4,41,55
Cc1ccc2nc(-c3cccc([N+](=O)[O-])c3)[nH]c2c1,15.5,14,36.6,27
O=C(O)c1ccc(-c2nc3ccc(Br)cc3[nH]2)cc1,43,31.5,27,35
O=[N+]([O-])c1ccc(-c2nc3ccccc3[nH]2)cc1,> 100,82,56.5,64
O=[N+]([O-])c1ccc(-c2nc3ccccc3s2)cc1,7.5,6.5,11.5,10.5
Nc1ccc(-c2nc3ccccc3s2)cc1,> 100,> 100,79,88

# Second part, the compound after the results:
IC50 (Collagenase 3) [µM],IC50 [1] [µM],IC50 [2] [µM],IC50 (Neutrophil collagenase) [µM],SMILES
94,65.4,36,43.2,O=S(=O)(Nc1cccc(-c2nc3ccccc3[nH]2)c1)c1ccccc1
7.3,5.8,36,46,O=[N+]([O-])c1ccc(-c2nc3ccccc3o2)cc1
21,16.4,42,38,O=C(Nc1ccc(-c2nc3ccccc3s2)cc1)c1ccccc1
7.5,6.5,16,28,O=C(Nc1ccc(-c2nc3ccccc3[nH]2)cc1)c1ccccc1
> 100,87,68,41.9,O=C(CCc1ccccc1)Nc1cccc(-c2nc3ccccc3[nH]2)c1
> 100,31,26.6,32,Cc1ccc2nc(-c3cccc(NC(=O)CCc4ccccc4)c3)[nH]c2c1
73,16,14.5,12.5,O=C(CCc1ccccc1)Nc1cccc(-c2nc3ccc(Br)cc3[nH]2)c1
50,96,> 100,> 100,O=C(CCCc1ccccc1)Nc1ccc(-c2nc3ccccc3[nH]2)cc1
3.9,3.1,6.4,7.9,O=C(Nc1ccc(-c2nc3ccc(Br)cc3[nH]2)cc1)c1ccc([N+](=O)[O-])cc1
10.5,8.8,10,10,O=[N+]([O-])c1ccc(-c2nc3ccc(Br)cc3[nH]2)cc1
19,9,20.7,26.3,COC(=O)c1ccc(-c2nc3ccc(Br)cc3[nH]2)cc1
20,> 100,> 100,> 100,O=C(Nc1nc2ccc(Cl)cc2s1)c1ccc([N+](=O)[O-])cc1
> 100,64,60,29,Cc1cccc2nc(-c3cccc(NC(=O)CCc4ccccc4)c3)[nH]c12
81.2,47,43,34.6,O=C(CCCc1ccccc1)Nc1cccc(-c2nc3ccccc3[nH]2)c1
93,72,> 100,> 100,Cc1ccc2nc(-c3cccc(NC(=O)CN(C)Cc4ccccn4)c3)[nH]c2c1
> 100,> 100,> 100,> 100,O=C(Nc1nc2ccccc2s1)c1ccc([N+](=O)[O-])cc1
6.1,6.5,22,23,Cc1ccc2nc(-c3ccc([N+](=O)[O-])cc3)[nH]c2c1
91,60,38.6,40.9,Cc1cccc2nc(-c3cccc(NC(=O)CCCc4ccccc4)c3)[nH]c12
47,> 100,> 100,> 100,O=[N+]([O-])c1cccc(-c2nc3ccc(Br)cc3[nH]2)c1
21,10,21.7,26,Nc1ccc(-c2nc3ccc(Br)cc3[nH]2)cc1
33,31,32,27,O=[N+]([O-])c1ccc(-c2nc3ccccc3[nH]2)o1
1.8,3.3,10.7,25.5,Cc1ccc2nc(-c3ccc(NC(=O)c4ccc([N+](=O)[O-])cc4)cc3)[nH]c2c1
15.2,19,29,64,O=C(CCc1ccccc1)Nc1ccc(-c2nc3ccccc3[nH]2)cc1
9.4,9,18,29,Cc1ccc2nc(-c3ccc([N+](=O)[O-])cc3)oc2c1
> 100,> 100,> 100,> 100,Brc1ccc2nc(-c3ccccc3)[nH]c2c1
8.8,9.7,14.9,16.4,Cc1ccc2oc(-c3ccc([N+](=O)[O-])cc3)nc2c1
